Sampled rows, rich in hits. Any-hit rate of the full collection: about 0.83%.
V1R ag counter – agonists of human V1a receptor, primary screen, counter-screen for OXTR agonist project, fluorescence, CHO-V1R cells; activation, % at 3 µM; AID 2797, 2010; Fluo-8 calcium fluorescence, agonist mode; 0% DMSO, 100% 3 nM vasopressin; Vasopressin V1a receptor (Homo sapiens), P37288; 320,000 compounds, 0.25% hits;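 active means activation above the mean activation of all tested compounds plus 3 SD, per screening run, cut at about 20% in these data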;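 further: signal is peak over basal fluorescence ratio across a 100 second FLIPR read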
OXTR agonist – human OXTR agonists, primary screen, fluorescence, CHO-OTR cells, Fluo-8 calcium. Oxytocin receptor (Homo sapiens), P30559. Fluo-8 calcium fluorescence; normalized: DMSO 0%, oxytocin 100%. activation, % at 3 µM. 320,000 compounds, 0.32% hits. AID 2435, 2010;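 active means activation above the mean of all tested compounds plus 3 SD, cutoff set per screening run, cut at about 20% in these data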;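 further: peak over basal fluorescence ratio from a 100 s FLIPR kinetic read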
OXTR potentiator – human OXTR potentiators, primary screen, fluorescence, CHO-OTR cells, Fluo-8 calcium. Fluo-8 calcium fluorescence, potentiator mode; 0% = oxytocin EC15, 100% = EC100. activation, % at 3 µM. 320,000 compounds, 0.061% hits;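 active means activation above that plate's cutoff, the mean activation of tested compounds plus 3 SD, cut at about 6.6% in these data, passing the limit was not always enough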
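Assay system: CHO cell line stably expressing human OTR | Also added: Oxytocin at about EC15, sub-maximal agonist stimulus | Times: Compound 6 min at room temperature before oxytocin, 100 s read | Measured by: Fluo-8 intracellular calcium fluorescence, ex 470-495, em 515-575 nm | Controls: EC15 oxytocin alone as 0%, 75 nM oxytocin as 100%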
CRFR2-BP ag – agonists of CRF-BP/CRF-R2 complex, primary screen, cell-based, HEK293, calcium dye fluorescence, uHTS; CRF-binding protein / CRF receptor 2 complex (human); calcium dye fluorescence (FLIPR); percent of saturating CRF peptide response; activation, % at 13.2 µM; 350,000 compounds, 0.46% hits;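 active means activation of at least 50%, plus an integration ratio under a set limit after plate pattern correction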
TRPN1 ag – zebrafish TRPN1 channel agonists, primary screen, cell-based, HEK293, calcium fluorescence | transient receptor potential cation channel N1 (TRPN1/NompC), Danio rerio | HEK293 zebrafish TRPN1-YFP, Fluo-8 calcium fluorescence; 100% = response to 87 µM carbachol | activation, % at 3 µM | 220,000 compounds, 0.18% hits;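 active means activation above its plate's cutoff, the mean activation of test wells on that plate plus 3 SD, cut at about 19% in these data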
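Assay system: Zebrafish TRPN1-YFP in HEK293 cells | Incubation: Dye loading 1 h at 37 °C, then 30 min room temperature | Measured by: Kinetic Fluo-8 fluorescence, ex 470-495, em 515-575 nm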
TRPML3 ag – human TRPML3 channel agonists, primary screen, cell-based, HEK293 TRPML3-YFP, Fluo-8 calcium fluorescence, 3 µM; 100% = the carbachol control signal; 220,000 compounds, 0.29% hits; activation, % at 3 µM; AID 1448, 2008; Mucolipin-3 (Homo sapiens), Q8TDD5;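 active means activation above its plate's cutoff, the mean activation of the plate's test wells plus 3 SD, cut at about 12% in these data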
Target sequence (Q8TDD5 whole entry, looked up): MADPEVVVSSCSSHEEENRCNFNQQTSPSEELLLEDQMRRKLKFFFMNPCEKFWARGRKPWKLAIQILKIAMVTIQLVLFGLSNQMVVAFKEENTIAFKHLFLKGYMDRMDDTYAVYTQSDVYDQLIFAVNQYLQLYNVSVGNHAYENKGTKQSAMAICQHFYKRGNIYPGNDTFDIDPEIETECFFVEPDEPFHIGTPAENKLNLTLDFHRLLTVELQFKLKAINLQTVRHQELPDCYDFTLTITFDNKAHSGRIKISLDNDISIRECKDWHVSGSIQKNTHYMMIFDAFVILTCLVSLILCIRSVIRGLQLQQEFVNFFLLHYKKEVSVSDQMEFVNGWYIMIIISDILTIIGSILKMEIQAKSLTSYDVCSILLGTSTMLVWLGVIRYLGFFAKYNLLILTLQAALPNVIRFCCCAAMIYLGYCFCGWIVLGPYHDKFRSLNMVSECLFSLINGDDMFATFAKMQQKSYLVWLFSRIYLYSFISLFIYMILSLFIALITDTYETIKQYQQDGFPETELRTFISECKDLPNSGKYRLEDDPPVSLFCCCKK
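Test system – HEK293 line with stable expression of human TRPML3-YFP channel · Control set – carbachol 87 µM final as high control (100%), DMSO as low control (0%) · Signal – Fluo-8 calcium dye fluorescence, ex 470-495, em 515-575 nm · Incubation – 1-h 37 °C dye load, 5-s basal, 120-s post-compound reads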
TRPN1 ag 2 – zebrafish TRPN1 channel agonists, counter-screen for TRPML3 agonist project, cell-based, HEK293 TRPN1-YFP, Fluo-8 calcium. Fluo-8 calcium fluorescence; scaled: carbachol wells 100%, DMSO wells 0%. AID 1525, 2009. 310 compounds, 10% hits. shares compounds with TRPML3 ag. activation, % at 3 µM;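 active means mean activation over replicates above a set limit taken from the earlier TRPN1 channel primary screen, cut at about 19% in these data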
TRPML3 confirm – human TRPML3 channel agonists, confirmation, cell-based, HEK293 TRPML3-YFP, Fluo-8 calcium, triplicate | shares compounds with TRPML3 ag | Fluo-8 calcium fluorescence; 100% set by carbachol, 0% by DMSO | activation, % at 3 µM | 310 compounds, 80% hits | AID 1526, 2009;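 active means activation above a set limit derived from the earlier primary screen, cut at about 12% in these data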
A number is an active result.

For CC(C)(C)c1ccc(C2=CC(c3ccccc3F)n3ncnc3N2)cc1 (configuration not stated) the results were V1R ag counter inactive, OXTR agonist inactive, OXTR potentiator inactive and CRFR2-BP ag inactive.
Screening COc1cccc(C2=CC(c3cc(OC)ccc3OC)n3nnnc3N2)c1 (configuration not stated) returned V1R ag counter inactive, OXTR agonist inactive, OXTR potentiator inactive, CRFR2-BP ag inactive, TRPN1 ag inactive and TRPML3 ag inactive.
`Cc1ccc(S(=O)(=O)Nc2ccccc2-c2ccccc2)cc1` gave V1R ag counter inactive, OXTR agonist inactive, OXTR potentiator inactive, CRFR2-BP ag inactive, TRPN1 ag inactive, TRPML3 ag 91, TRPN1 ag 2 inactive and TRPML3 confirm 97.
For CN1N=C(N)c2cn(C3OC(COP(=O)(O)O)C(O)C3O)c3ncnc1c23 (configuration not stated) the results were CRFR2-BP ag inactive.
`O=S(=O)(c1ccc(Cl)cc1Br)N1CCCCC1` gave V1R ag counter inactive, OXTR agonist inactive, OXTR potentiator inactive, CRFR2-BP ag inactive, TRPN1 ag inactive, TRPML3 ag 15, TRPN1 ag 2 inactive and TRPML3 confirm 27.
N#C/C(=C\c1ccc(N2CCOCC2)o1)c1ccccc1 was read as V1R ag counter inactive, OXTR agonist inactive, OXTR potentiator inactive, CRFR2-BP ag inactive, TRPN1 ag inactive and TRPML3 ag inactive.
Cc1csc(NC(=O)c2cc(C)on2)n1 was read as V1R ag counter inactive, OXTR agonist inactive, OXTR potentiator inactive and CRFR2-BP ag inactive.
For O=C(Nc1c(S(=O)(=O)c2ccc(Cl)cc2)csc1Br)c1ccccc1Cl the results were V1R ag counter inactive, OXTR agonist inactive, OXTR potentiator inactive, CRFR2-BP ag inactive, TRPN1 ag inactive, TRPML3 ag 33, TRPN1 ag 2 inactive and TRPML3 confirm 44.
Screening Cc1ccc(S(=O)(=O)N2CCC(C)CC2)c([N+](=O)[O-])c1 returned V1R ag counter inactive, OXTR agonist inactive, OXTR potentiator inactive, CRFR2-BP ag inactive, TRPN1 ag inactive, TRPML3 ag 48, TRPN1 ag 2 inactive and TRPML3 confirm 60.
Cc1cccc(C)c1-n1nnnc1S(=O)(=O)Cc1ccccc1Cl was read as V1R ag counter inactive, OXTR agonist inactive, OXTR potentiator inactive, CRFR2-BP ag inactive, TRPN1 ag inactive, TRPML3 ag 26, TRPN1 ag 2 inactive and TRPML3 confirm 14.
For CC(C)(C)[C@]1(O)CCN2C[C@H]3c4ccccc4CCc4cccc(c43)[C@@H]2C1 the results were V1R ag counter inactive, OXTR agonist inactive, OXTR potentiator inactive, CRFR2-BP ag inactive, TRPN1 ag inactive, TRPML3 ag 25, TRPN1 ag 2 inactive and TRPML3 confirm 42.
Screening CN(C)S(=O)(=O)c1ccc2c(c1)C(=O)c1cc(S(=O)(=O)N(C)C)ccc1CC2 returned V1R ag counter inactive, OXTR agonist inactive, OXTR potentiator inactive and CRFR2-BP ag inactive.

Screening results (PubChem)
